From ChEMBL document CHEMBL1134340, “GnRH antagonists: a new generation of long acting analogues incorporating p-ureido-phenylalanines at positions 5 and 6” (J Med Chem, 2001) come the findings set out here.

In assay [1] the target is T1, Gonadotropin-releasing hormone receptor (Homo sapiens, UniProt P30968).
T1 sequence (P30968 whole entry): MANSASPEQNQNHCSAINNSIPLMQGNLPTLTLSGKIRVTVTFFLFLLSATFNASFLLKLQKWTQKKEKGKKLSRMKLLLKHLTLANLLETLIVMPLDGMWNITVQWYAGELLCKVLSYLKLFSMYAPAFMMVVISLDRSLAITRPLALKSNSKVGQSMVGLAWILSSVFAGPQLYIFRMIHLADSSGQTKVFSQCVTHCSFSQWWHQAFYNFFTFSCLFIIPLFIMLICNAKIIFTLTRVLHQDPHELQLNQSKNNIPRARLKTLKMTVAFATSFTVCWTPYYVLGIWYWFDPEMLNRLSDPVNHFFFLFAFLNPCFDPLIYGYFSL
Kind of assay: Antagonism of human GnHR receptor, determined in a reporter gene assay in HEK293 cells. The class given is functional, cell-based. Summed up:
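HEK293 cells stably expressing cloned human GnRH receptor plus luciferase reporter under LH alpha subunit promoter, plated 24 h before assay. Compound in 1% DMSO added 10 min at 37 °C, then GnRH at 3 nM final; 5 h incubation, luciferase luminescence read. Six concentrations in duplicate; blank-subtracted cps as % of GnRH control; mean of two determinations.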
A general note: In a reporter assay the amount or activity of a reporter protein is the signal.

For assay [2], the target named is T1, Gonadotropin-releasing hormone receptor. Nature of the assay: Competitive antagonism of GnRH-induced response in the reporter gene assay. The class given is functional. Conditions: read-out: pA2 (converted). The procedure, abridged:
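Same HEK293 human GnRH receptor luciferase reporter cells. Seven-point GnRH curve (10 µM to 10 pM final) run in duplicate without or with four to five increasing compound concentrations (10 min preincubation, 37 °C), then 5 h and luminescence. GnRH EC50 at each level by four-parameter logistic fit, giving pA2; mean of two determinations in duplicate.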

pIC50: −log10 of the molar value. Where a SMILES comes first, the peptide text is derived from it. [ ]: non-standard residue; d: D form. d(hArg(Et2)) = CCN=C(NCC)NCCCC[C@@H](N)C(=O)O; hArg(Et2) = CCN=C(NCC)NCCCC[C@H](N)C(=O)O; dPhe(4-Cl) = N[C@H](Cc1ccc(Cl)cc1)C(=O)O; d2Nal = N[C@H](Cc1ccc2ccccc2c1)C(=O)O; Lys(iPr) = CC(C)NCCCC[C@H](N)C(=O)O; NMeY = CN[C@@H](Cc1ccc(O)cc1)C(=O)O; d3Pal = N[C@H](Cc1cccnc1)C(=O)O

On to `CC(=O)NCc1ccc(C[C@@H](NC(=O)[C@H](Cc2ccc(NC(=O)[C@H]3CC(=O)NC(=O)N3)cc2)NC(=O)[C@H](CO)NC(=O)[C@@H](Cc2cccnc2)NC(=O)[C@@H](Cc2ccc(Cl)cc2)NC(=O)[C@@H](Cc2ccc3ccccc3c2)NC(C)=O)C(=O)N[C@@H](CC(C)C)C(=O)N[C@@H](CCCCNC(C)C)C(=O)N2CCC[C@H]2C(=O)N[C@H](C)C(N)=O)cc1`, for which, in assay [1], the pIC50 (in general, −log10 of the IC50, conventionally taken in molar units) is 8.15. For the same compound, the Kb in assay [2] is 1.58 nM.
For the compound `CC(=O)N[C@H](Cc1ccc2ccccc2c1)C(=O)N[C@H](Cc1ccc(Cl)cc1)C(=O)N[C@H](Cc1cccnc1)C(=O)N[C@@H](CO)C(=O)N[C@@H](Cc1ccc(NC(=O)[C@@H]2CC(=O)NC(=O)N2)cc1)C(=O)N[C@H](Cc1ccc2ccccc2c1)C(=O)N[C@@H](CC(C)C)C(=O)N[C@@H](CCCCNC(C)C)C(=O)N1CCC[C@H]1C(=O)N[C@H](C)C(N)=O`, the negative-log IC50 (pIC50) in assay [1] was 7.89.
In turn, `CCN=C(NCC)NCCCC[C@H](NC(=O)[C@H](CC(C)C)NC(=O)[C@@H](CCCCNC(=NCC)NCC)NC(=O)[C@H](Cc1ccc(O)cc1)NC(=O)[C@H](CO)NC(=O)[C@@H](Cc1cccnc1)NC(=O)[C@@H](Cc1ccc(Cl)cc1)NC(=O)[C@@H](Cc1ccc2ccccc2c1)NC(C)=O)C(=O)N1CCC[C@H]1C(=O)N[C@H](C)C(N)=O` [GANIRELIX ACETATE] (Ac-[d2Nal][dPhe(4-Cl)][d3Pal]SY[d(hArg(Et2))]L[hArg(Et2)]P[dA]-NH2) had a pIC50 in assay [1] of 8.44. The Kb in assay [2] was 0.501 nM.
On the same counts, the results for `CNC(=O)NCc1ccc(C[C@@H](NC(=O)[C@H](Cc2ccc(NC(=O)[C@@H]3CC(=O)NC(=O)N3)cc2)NC(=O)[C@H](CO)NC(=O)[C@@H](Cc2cccnc2)NC(=O)[C@@H](Cc2ccc(Cl)cc2)NC(=O)[C@@H](Cc2ccc3ccccc3c2)NC(C)=O)C(=O)N[C@@H](CC(C)C)C(=O)N[C@@H](CCCCNC(C)C)C(=O)N2CCC[C@H]2C(=O)N[C@H](C)C(N)=O)cc1` are 8.10 and 0.794 nM.
Taken in the same sequence, the figures for `CC(=O)NCc1ccc(C[C@@H](NC(=O)[C@H](Cc2ccc(NC(=O)[C@@H]3CC(=O)NC(=O)N3)cc2)NC(=O)[C@H](CO)NC(=O)[C@@H](Cc2cccnc2)NC(=O)[C@@H](Cc2ccc(Cl)cc2)NC(=O)[C@@H](Cc2ccc3ccccc3c2)NC(C)=O)C(=O)N[C@@H](CC(C)C)C(=O)N[C@@H](CCCCNC(C)C)C(=O)N2CCC[C@H]2C(=O)N[C@H](C)C(N)=O)cc1` were 8.02 and 1 nM.
For the compound `CC(=O)Nc1ccc(C[C@@H](NC(=O)[C@H](Cc2ccc(NC(=O)c3cc(=O)[nH]c(=O)[nH]3)cc2)NC(=O)[C@H](CO)NC(=O)[C@@H](Cc2cccnc2)NC(=O)[C@@H](Cc2ccc(Cl)cc2)NC(=O)[C@@H](Cc2ccc3ccccc3c2)NC(C)=O)C(=O)N[C@@H](CC(C)C)C(=O)N[C@@H](CCCCNC(C)C)C(=O)N2CCC[C@H]2C(=O)N[C@H](C)C(N)=O)cc1`, in assay [1], the pIC50 is 7.97.
In the case of `CC(=O)N[C@H](Cc1ccc2ccccc2c1)C(=O)N[C@H](Cc1ccc(Cl)cc1)C(=O)N[C@H](Cc1cccnc1)C(=O)N[C@@H](CO)C(=O)N[C@@H](Cc1ccc(NC(=O)[C@@H]2CC(=O)NC(=O)N2)cc1)C(=O)N[C@H](Cc1ccc(NC(=O)[C@@H]2CC(=O)NC(=O)N2)cc1)C(=O)N[C@@H](CC(C)C)C(=O)N[C@@H](CCCCNC(C)C)C(=O)N1CCC[C@H]1C(=O)N[C@H](C)C(N)=O`, the pIC50 in assay [1] is 7.97. Besides, in assay [2], the Kb was 1 nM.
For `CC(=O)N[C@H](Cc1ccc2ccccc2c1)C(=O)N[C@H](Cc1ccc(Cl)cc1)C(=O)N[C@H](Cc1cccnc1)C(=O)N[C@@H](CO)C(=O)N[C@@H](Cc1ccc(NC(=O)[C@H]2CC(=O)NC(=O)N2)cc1)C(=O)N[C@H](Cc1ccc(CNC(N)=O)cc1)C(=O)N[C@@H](CC(C)C)C(=O)N[C@@H](CCCCNC(C)C)C(=O)N1CCC[C@H]1C(=O)N[C@H](C)C(N)=O`, the negative-log IC50 (pIC50) in assay [1] is 8.11.
In assay [1], `CC(=O)N[C@H](Cc1ccc2ccccc2c1)C(=O)N[C@H](Cc1ccc(Cl)cc1)C(=O)N[C@H](Cc1cccnc1)C(=O)N[C@@H](CO)C(=O)N[C@@H](Cc1ccc(NC(=O)[C@@H]2CC(=O)NC(=O)N2)cc1)C(=O)N[C@H](Cc1ccc(CNC(N)=O)cc1)C(=O)N[C@@H](CC(C)C)C(=O)N[C@@H](CCCCNC(C)C)C(=O)N1CCC[C@H]1C(=O)N[C@H](C)C(N)=O` had a pIC50 of 8.25. The Kb in assay [2] is 1.26 nM.
On the same counts, the results for `CC(=O)N[C@H](Cc1ccc2ccccc2c1)C(=O)N[C@H](Cc1ccc(Cl)cc1)C(=O)N[C@H](Cc1cccnc1)C(=O)N[C@@H](CO)C(=O)N(C)[C@@H](Cc1ccc(O)cc1)C(=O)N[C@H](CC(N)=O)C(=O)N[C@@H](CC(C)C)C(=O)N[C@@H](CCCCNC(C)C)C(=O)N1CCC[C@H]1C(=O)N[C@H](C)C(N)=O` [ABARELIX] (Ac-[d2Nal][dPhe(4-Cl)][d3Pal]S[NMeY][dN]L[Lys(iPr)]P[dA]-NH2) are 8.46 and 0.794 nM.
Taken in the same sequence, the figures for `CCNC(=O)[C@@H]1CCCN1C(=O)[C@H](CCCCNC(C)C)NC(=O)[C@H](CC(C)C)NC(=O)[C@@H](Cc1ccc(CNC(N)=O)cc1)NC(=O)[C@H](Cc1ccc(NC(=O)[C@@H]2CC(=O)NC(=O)N2)cc1)NC(=O)[C@H](CO)NC(=O)[C@@H](Cc1cccnc1)NC(=O)[C@@H](Cc1ccc(Cl)cc1)NC(=O)[C@@H](Cc1ccc2ccccc2c1)NC(C)=O` were 8.06 and 0.631 nM.
On the same counts, the results for `CC(=O)Nc1ccc(C[C@H](NC(=O)[C@H](CO)NC(=O)[C@@H](Cc2cccnc2)NC(=O)[C@@H](Cc2ccc(Cl)cc2)NC(=O)[C@@H](Cc2ccc3ccccc3c2)NC(C)=O)C(=O)N[C@H](Cc2ccc(CNC(N)=O)cc2)C(=O)N[C@@H](CC(C)C)C(=O)N[C@@H](CCCCNC(C)C)C(=O)N2CCC[C@H]2C(=O)N[C@H](C)C(N)=O)cc1` are 8.19 and 0.631 nM.
Turning to `CC(=O)N[C@H](Cc1ccc2ccccc2c1)C(=O)N[C@H](Cc1ccc(Cl)cc1)C(=O)N[C@H](Cc1cccnc1)C(=O)N[C@@H](CO)C(=O)N[C@@H](Cc1ccc(NC(=O)[C@@H]2CC(=O)NC(=O)N2)cc1)C(=O)N[C@H](Cc1cccnc1)C(=O)N[C@@H](CC(C)C)C(=O)N[C@@H](CCCCNC(C)C)C(=O)N1CCC[C@H]1C(=O)N[C@H](C)C(N)=O`, in assay [1], the pIC50 was 8.55. Moreover, the Kb in assay [2] was 2 nM.
In assay [1], `CC(=O)N[C@H](Cc1ccc2ccccc2c1)C(=O)N[C@H](Cc1ccc(Cl)cc1)C(=O)N[C@H](Cc1cccnc1)C(=O)N[C@@H](CO)C(=O)N[C@@H](Cc1ccc(NC(=O)[C@@H]2CC(=O)NC(=O)N2)cc1)C(=O)N[C@H](CCCNC(N)=O)C(=O)N[C@@H](CC(C)C)C(=O)N[C@@H](CCCCNC(C)C)C(=O)N1CCC[C@H]1C(=O)N[C@H](C)C(N)=O` gave a pIC50 of 8.24. The Kb in assay [2] was 0.794 nM.
As for `CC(=O)Nc1ccc(C[C@@H](NC(=O)[C@H](Cc2ccc(CNC(=O)[C@@H]3CC(=O)NC(=O)N3)cc2)NC(=O)[C@H](CO)NC(=O)[C@@H](Cc2cccnc2)NC(=O)[C@@H](Cc2ccc(Cl)cc2)NC(=O)[C@@H](Cc2ccc3ccccc3c2)NC(C)=O)C(=O)N[C@@H](CC(C)C)C(=O)N[C@@H](CCCCNC(C)C)C(=O)N2CCC[C@H]2C(=O)N[C@H](C)C(N)=O)cc1`, the pIC50 in assay [1] was 8.10. Also, the Kb in assay [2] is 0.316 nM.
